From ChEMBL document CHEMBL1152560, “Substituted 2-arylbenzothiazoles as kinase inhibitors: hit-to-lead optimization” (Bioorg Med Chem, 2009)

Assays:
Aurora kinase A = molecular target: T1, Aurora kinase A (Homo sapiens, UniProt O14965); assay: Inhibition of Aurora-A by microplate scintillation counting
T1 sequence (O14965 whole entry): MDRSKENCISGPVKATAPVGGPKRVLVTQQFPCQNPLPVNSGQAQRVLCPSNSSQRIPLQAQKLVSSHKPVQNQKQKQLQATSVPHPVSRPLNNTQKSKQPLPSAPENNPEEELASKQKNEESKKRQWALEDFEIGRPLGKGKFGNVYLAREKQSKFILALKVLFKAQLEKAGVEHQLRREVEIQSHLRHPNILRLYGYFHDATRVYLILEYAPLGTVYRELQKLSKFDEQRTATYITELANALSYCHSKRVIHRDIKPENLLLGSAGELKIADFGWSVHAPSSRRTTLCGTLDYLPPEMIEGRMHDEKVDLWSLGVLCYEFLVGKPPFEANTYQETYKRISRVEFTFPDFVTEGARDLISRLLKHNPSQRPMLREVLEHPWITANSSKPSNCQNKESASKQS
Procedure, shortened: (§1)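 Substrates: tetra(LRRWSLG) for Aurora A/B; poly(Ala,Glu,Lys,Tyr)6:2:5:1 for PDGFRβ; poly(Glu,Tyr)4:1 for TIE2 and VEGFR2. Stopped with 2% H3PO4.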

Aurora kinase B = Aurora kinase B (Homo sapiens, UniProt Q96GD4); assay: Inhibition of Aurora-B by microplate scintillation counting; procedure, shortened: as §1
Aurora kinase B, sequence (Q96GD4 whole entry): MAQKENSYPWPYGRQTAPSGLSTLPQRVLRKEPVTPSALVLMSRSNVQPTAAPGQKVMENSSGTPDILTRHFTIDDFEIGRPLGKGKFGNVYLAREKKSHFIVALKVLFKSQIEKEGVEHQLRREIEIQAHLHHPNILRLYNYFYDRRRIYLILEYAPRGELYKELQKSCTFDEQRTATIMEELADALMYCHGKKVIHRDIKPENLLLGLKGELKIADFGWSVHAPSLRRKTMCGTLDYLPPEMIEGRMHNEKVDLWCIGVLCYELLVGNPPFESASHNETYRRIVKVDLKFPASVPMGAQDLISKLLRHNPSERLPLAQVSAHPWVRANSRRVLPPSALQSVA

[1] = molecular target: T2, Epidermal growth factor receptor (Homo sapiens, UniProt P00533); assay: Inhibition of wild type EGF-R by microplate scintillation counting
[2] = molecular target: Vascular endothelial growth factor receptor 2 (Homo sapiens, UniProt P35968); assay: Inhibition of VEGFR2 by microplate scintillation counting
Angiopoietin-1 receptor [3] = molecular target: T3, Angiopoietin-1 receptor (Homo sapiens, UniProt Q02763); assay: Inhibition of TIE2 by microplate scintillation counting
T3 sequence (Q02763 whole entry): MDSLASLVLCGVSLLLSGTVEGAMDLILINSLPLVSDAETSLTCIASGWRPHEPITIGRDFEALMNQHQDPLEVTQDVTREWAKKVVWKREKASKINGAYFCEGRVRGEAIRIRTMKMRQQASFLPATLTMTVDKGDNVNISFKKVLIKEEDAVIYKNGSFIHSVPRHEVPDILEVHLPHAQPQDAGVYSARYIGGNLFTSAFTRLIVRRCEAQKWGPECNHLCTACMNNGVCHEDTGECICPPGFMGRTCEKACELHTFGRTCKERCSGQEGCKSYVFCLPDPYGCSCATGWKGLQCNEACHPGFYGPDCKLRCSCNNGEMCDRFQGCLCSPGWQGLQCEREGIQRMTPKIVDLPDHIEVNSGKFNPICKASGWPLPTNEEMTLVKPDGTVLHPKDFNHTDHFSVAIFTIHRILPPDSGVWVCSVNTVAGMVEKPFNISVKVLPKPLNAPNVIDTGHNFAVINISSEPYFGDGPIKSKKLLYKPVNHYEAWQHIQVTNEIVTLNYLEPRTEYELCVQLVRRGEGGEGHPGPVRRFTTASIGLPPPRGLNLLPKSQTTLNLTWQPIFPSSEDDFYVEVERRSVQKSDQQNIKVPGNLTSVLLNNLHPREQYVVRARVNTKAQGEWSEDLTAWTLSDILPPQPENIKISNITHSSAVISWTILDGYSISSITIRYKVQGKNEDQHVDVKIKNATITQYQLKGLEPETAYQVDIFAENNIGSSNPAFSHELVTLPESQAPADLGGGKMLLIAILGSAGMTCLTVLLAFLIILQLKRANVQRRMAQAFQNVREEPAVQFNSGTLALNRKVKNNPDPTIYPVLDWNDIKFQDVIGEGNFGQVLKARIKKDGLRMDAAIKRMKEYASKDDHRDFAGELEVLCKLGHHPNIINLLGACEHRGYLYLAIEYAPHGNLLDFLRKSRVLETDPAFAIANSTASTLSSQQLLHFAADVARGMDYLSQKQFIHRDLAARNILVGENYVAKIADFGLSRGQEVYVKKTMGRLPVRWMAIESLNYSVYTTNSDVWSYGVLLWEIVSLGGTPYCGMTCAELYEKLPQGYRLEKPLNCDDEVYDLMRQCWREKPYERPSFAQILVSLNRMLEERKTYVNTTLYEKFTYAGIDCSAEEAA

[4] = molecular target: Receptor tyrosine-protein kinase erbB-2 (Homo sapiens, UniProt P04626); assay: Inhibition of ERBB2 by microplate scintillation counting
Receptor tyrosine-protein kinase erbB-2, sequence (P04626 whole entry): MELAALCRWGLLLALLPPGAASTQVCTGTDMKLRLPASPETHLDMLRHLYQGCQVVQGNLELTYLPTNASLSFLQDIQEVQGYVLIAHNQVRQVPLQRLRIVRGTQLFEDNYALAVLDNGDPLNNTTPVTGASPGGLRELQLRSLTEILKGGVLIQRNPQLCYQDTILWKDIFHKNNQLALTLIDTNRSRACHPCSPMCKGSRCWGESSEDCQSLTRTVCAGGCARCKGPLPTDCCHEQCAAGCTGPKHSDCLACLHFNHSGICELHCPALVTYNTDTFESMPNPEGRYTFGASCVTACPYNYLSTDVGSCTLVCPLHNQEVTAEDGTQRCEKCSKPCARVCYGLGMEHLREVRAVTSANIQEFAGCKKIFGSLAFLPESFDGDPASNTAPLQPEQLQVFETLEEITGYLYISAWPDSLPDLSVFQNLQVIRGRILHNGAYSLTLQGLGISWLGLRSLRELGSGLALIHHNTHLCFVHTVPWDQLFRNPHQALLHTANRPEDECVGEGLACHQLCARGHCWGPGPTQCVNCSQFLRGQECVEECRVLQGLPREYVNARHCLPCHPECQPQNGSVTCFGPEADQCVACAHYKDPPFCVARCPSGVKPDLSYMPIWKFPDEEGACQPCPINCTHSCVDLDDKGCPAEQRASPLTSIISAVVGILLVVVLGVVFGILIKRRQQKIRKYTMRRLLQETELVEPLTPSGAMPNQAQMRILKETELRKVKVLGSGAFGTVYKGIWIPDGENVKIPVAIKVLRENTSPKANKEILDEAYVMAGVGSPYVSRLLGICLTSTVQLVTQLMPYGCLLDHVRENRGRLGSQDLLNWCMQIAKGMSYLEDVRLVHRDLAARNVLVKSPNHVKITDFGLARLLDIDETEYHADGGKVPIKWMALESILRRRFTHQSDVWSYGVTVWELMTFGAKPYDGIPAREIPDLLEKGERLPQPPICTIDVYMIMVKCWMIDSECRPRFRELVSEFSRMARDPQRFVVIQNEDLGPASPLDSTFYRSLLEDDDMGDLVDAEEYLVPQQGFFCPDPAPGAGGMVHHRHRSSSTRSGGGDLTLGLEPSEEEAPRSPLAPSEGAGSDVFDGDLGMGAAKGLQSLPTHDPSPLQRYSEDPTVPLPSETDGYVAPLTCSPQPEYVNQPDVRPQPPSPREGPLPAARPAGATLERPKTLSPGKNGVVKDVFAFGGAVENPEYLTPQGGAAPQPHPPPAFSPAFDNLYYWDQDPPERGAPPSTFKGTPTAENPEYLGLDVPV
Procedure, shortened: (§2)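 Radiometric FlashPlate assay using recombinant kinase (10–200 ng/well) with poly(Glu,Tyr)4:1 substrate. Buffer: 60 mM HEPES-NaOH pH 7.5, 3 mM MgCl2, 3 mM MnCl2, 3 µM orthovanadate, 1.2 mM DTT, PEG 20000, 1 µM [γ-33P]-ATP. Run 80 min at 30 °C, stopped with H3PO4, and 33P incorporation counted.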

[5] = molecular target: Platelet-derived growth factor receptor beta (Homo sapiens, UniProt P09619); assay: Inhibition of PDGFRbeta by microplate scintillation counting; procedure, shortened: as §1
[6] = molecular target: Vascular endothelial growth factor receptor 3 (Homo sapiens, UniProt P35916); assay: Inhibition of VEGFR3 by microplate scintillation counting; procedure, shortened: as §2
Vascular endothelial growth factor receptor 3, sequence (P35916 whole entry): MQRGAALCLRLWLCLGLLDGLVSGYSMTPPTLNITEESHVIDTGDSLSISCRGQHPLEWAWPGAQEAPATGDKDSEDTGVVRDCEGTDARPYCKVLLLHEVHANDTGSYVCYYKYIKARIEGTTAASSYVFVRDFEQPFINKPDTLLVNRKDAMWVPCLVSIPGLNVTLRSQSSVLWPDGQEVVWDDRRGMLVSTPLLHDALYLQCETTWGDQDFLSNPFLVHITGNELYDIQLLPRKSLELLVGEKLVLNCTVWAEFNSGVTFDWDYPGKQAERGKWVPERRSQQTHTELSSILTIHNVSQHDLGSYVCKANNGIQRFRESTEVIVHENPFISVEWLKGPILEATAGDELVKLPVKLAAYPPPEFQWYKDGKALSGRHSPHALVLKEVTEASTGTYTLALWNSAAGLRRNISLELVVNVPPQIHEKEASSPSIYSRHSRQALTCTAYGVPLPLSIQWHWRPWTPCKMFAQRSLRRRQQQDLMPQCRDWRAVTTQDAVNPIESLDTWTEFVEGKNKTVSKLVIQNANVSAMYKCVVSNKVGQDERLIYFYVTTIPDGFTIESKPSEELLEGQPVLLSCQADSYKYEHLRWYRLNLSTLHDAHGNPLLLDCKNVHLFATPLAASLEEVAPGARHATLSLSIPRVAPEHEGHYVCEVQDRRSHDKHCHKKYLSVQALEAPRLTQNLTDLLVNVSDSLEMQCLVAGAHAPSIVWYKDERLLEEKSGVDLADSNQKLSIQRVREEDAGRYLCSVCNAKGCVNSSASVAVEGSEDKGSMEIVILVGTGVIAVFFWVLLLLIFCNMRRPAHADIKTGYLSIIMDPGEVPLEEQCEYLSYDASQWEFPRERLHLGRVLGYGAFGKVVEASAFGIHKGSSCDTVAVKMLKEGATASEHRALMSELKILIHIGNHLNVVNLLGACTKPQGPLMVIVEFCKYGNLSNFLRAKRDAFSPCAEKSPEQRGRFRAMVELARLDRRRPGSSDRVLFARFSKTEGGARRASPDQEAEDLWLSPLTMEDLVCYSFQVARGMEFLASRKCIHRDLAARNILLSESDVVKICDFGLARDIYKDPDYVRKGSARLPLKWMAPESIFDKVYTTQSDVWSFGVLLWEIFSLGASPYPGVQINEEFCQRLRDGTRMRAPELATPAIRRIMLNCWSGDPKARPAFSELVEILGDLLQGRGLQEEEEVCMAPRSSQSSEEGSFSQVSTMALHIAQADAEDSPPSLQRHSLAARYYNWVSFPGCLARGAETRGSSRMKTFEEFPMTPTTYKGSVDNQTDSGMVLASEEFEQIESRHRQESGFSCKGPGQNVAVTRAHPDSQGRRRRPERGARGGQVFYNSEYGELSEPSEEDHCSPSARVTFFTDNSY

[7] = molecular target: T2, Epidermal growth factor receptor; assay: Inhibition of EGFR in human HCT116 cells by cellular phosphorylation assay
Angiopoietin-1 receptor [8] = molecular target: T3, Angiopoietin-1 receptor; assay: Inhibition of TIE2 in human HCT116 cells by cellular phosphorylation assay; assay type: cell-based, HCT-116
Procedure, shortened: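 TIE2 autophosphorylation in cells expressing the receptor. Compound was applied, cells were stimulated, then lysed with phosphoprotein levels preserved. Phosphorylation was quantified by sandwich ELISA with a receptor-specific capture antibody and anti-phosphotyrosine antibody, relative to the stimulated high control.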

IC50 (Aurora kinase A) [nM]	IC50 (Aurora kinase B) [nM]	IC50 [1] [nM]	IC50 [2] [nM]	IC50 (Angiopoietin-1 receptor [3]) [nM]	IC50 [4] [nM]	IC50 [5] [nM]	IC50 [6] [nM]	EC50 [7] [nM]	EC50 (Angiopoietin-1 receptor [8]) [nM]	SMILES
91	59	110	380	120	780	4500	520	33000	> 10000	COc1cc2c(Nc3ccc(-c4nc5ccccc5s4)c(O)c3)ncnc2cc1OCCCN1CCN(C)CC1
60	120	> 10000	> 10000	3300	> 10000	8200	> 10000	> 10000	> 10000	COc1cc2c(Nc3ccc(-c4nc5cc(C(F)(F)F)ccc5s4)cc3)ncnc2cc1OCCCN1CCN(C)CC1
65	90	> 10000	3300	330	> 10000	5100	1700	> 10000	> 10000	COc1cc(-c2nc3ccccc3s2)ccc1Nc1ncnc2cc(OCCCN3CCN(C)CC3)c(OC)cc12
120	300	2	1200	110	5	2100	7100	9400	> 10000	COc1cc2c(Nc3ccc(-c4nc5ccccc5s4)c(OC)c3)ncnc2cc1OCCCN1CCN(C)CC1
